Reference: ChEMBL document CHEMBL5154895, “Mechanistic Studies and In Vivo Efficacy of an Oxadiazole-Containing Antibiotic” (J Med Chem, 2022)
In brackets after ≈: the same amount, converted by molar mass. Activity calls are given as the source filed them. The calls are words filed in the database; no cut-off is given here.

How the values were obtained:
Staphylococcus aureus [1] = experiment: Downregulation of LukS-PV protein expression in Staphylococcus aureus assessed as log2 of fold change in protein level measured after 2 hrs by LC-MS/MS analysis relative to control; format: functional
In short: (§1)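 S. aureus ATCC 25923 at OD600 0.6 was treated with compound or DMSO for 2 h at 37 °C, normalised to OD600 1.1, and washed in PBS. Cells were pressure-lysed in 100 mM ammonium bicarbonate, then acetone-precipitated, reduced with DTT, alkylated with iodoacetamide, and digested with trypsin/Lys-C. Peptides were desalted and run on LC-MS/MS. Label-free quantitation used proteins present in all 3 samples, filtered at p<0.05 against DMSO.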

Staphylococcus aureus [2] = experiment: Downregulation of membrane protein expression in Staphylococcus aureus measured after 2 hrs by LC-MS/MS analysis; format: functional
In short: (§2)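 S. aureus ATCC 25923 at OD600 0.6 exposed to compound or DMSO control for 2 h at 37°C, normalized to OD600 1.1 and PBS-washed. Cells were pressure-cycling lysed in 100 mM ammonium bicarbonate, and 50 μg protein was acetone-precipitated, reduced and alkylated, then Trypsin/Lys-C digested and C18-desalted. About 1 μg peptides went to LC-MS/MS. Label-free quantitation kept proteins present in all 3 samples, filtered at p <0.05.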

Staphylococcus aureus [3] = experiment: Downregulation of MAP domain-containing protein expression in Staphylococcus aureus measured after 2 hrs by LC-MS/MS analysis; format: functional; in short: as §1
Staphylococcus aureus [4] = experiment: Upregulation of siderophore biosynthesis protein SbnA expression in Staphylococcus aureus measured after 2 hrs by LC-MS/MS analysis; format: functional; in short: as §2
Staphylococcus aureus [5] = experiment: Upregulation of Cro/CI family transcriptional regulator expression in Staphylococcus aureus measured after 2 hrs by LC-MS/MS analysis; format: functional; in short: as §2
Staphylococcus aureus [6] = experiment: Downregulation of glutamyl endopeptidase protein expression in Staphylococcus aureus measured after 2 hrs by LC-MS/MS analysis; format: functional; in short: as §1
Staphylococcus aureus [7] = experiment: Downregulation of site-specific integrase protein expression in Staphylococcus aureus measured after 2 hrs by LC-MS/MS analysis; format: functional; in short: as §2
Mus musculus [8] = experiment: Acceleration of wound healing in methicillin-resistant Staphylococcus aureus USA300 infected Balb/c mouse model assessed as reduction in IL-1beta level in skin wounds administered topically twice daily 2 days post infection and measured after 5 days post compound treatment; format: functional, organism-based; details: time 5.0 day
In short: (§3)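 Mice had two 6-mm dorsal excisional wounds, each infected with 20 μL of 4.2×10^9 CFU/mL MRSA USA300 and covered with Tegaderm. Treatment began 2 days after infection (n=5 per group): 2% compound in petroleum jelly applied topically twice daily for 5 days. Right-wound homogenates in PBS were centrifuged, supernatants pooled per group, and protein normalised by BCA. Cytokines were measured by mouse cytokine array (pg/mL).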

Staphylococcus aureus [9] = experiment: Downregulation of LipA protein expression in Staphylococcus aureus assessed as log2 of fold change in protein level measured after 2 hrs by LC-MS/MS analysis relative to control; format: functional; in short: as §1
[10] = Toxicity in Balb/c mouse infected with methicillin-resistant Staphylococcus aureus USA300 assessed as necrosis administered topically twice daily 2 days post infection and measured after 5 days post compound treatment by H and E staining based histopathological analysis; details: in vivo, topical_or_ocular, 120 h, time 5 day
In short: (§4)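 MRSA USA300-infected punch wounds in mice, n=5. Topical 2% agent or petroleum jelly vehicle twice daily from day 2 for 5 days. The left wound was formalin-fixed, cut into 4-μm sections and H&E-stained. Whole slides were scanned and assessed by a board-certified veterinary pathologist for necrosis, inflammation, haemorrhage and related features.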

Staphylococcus aureus [11] = experiment: Downregulation of hydrolase protein expression in Staphylococcus aureus measured after 2 hrs by LC-MS/MS analysis; format: functional; in short: as §1
Staphylococcus aureus [12] = experiment: Downregulation of uroporphyrinogen-III C-methyltransferase protein expression in Staphylococcus aureus measured after 2 hrs by LC-MS/MS analysis; format: functional; in short: as §2
Staphylococcus aureus [13] = experiment: Upregulation of zinc ABC transporter ATP-binding protein expression in Staphylococcus aureus measured after 2 hrs by LC-MS/MS analysis; format: functional; in short: as §2
Staphylococcus aureus [14] = experiment: Downregulation of PTS mannose transporter subunit IIABC protein expression in Staphylococcus aureus measured after 2 hrs by LC-MS/MS analysis; format: functional; in short: as §1
Staphylococcus aureus [15] = experiment: Upregulation of glycine cleavage system protein H expression in Staphylococcus aureus measured after 2 hrs by LC-MS/MS analysis; format: functional; in short: as §2
[16] = Toxicity in Balb/c mouse infected with methicillin-resistant Staphylococcus aureus USA300 assessed as chronic inflammatory response administered topically twice daily 2 days post infection and measured after 5 days post compound treatment by H and E staining based histopathological analysis; details: in vivo, topical_or_ocular, 120 h, time 5 day; in short: as §4
Mus musculus [17] = experiment: Acceleration of wound healing in methicillin-resistant Staphylococcus aureus USA300 infected Balb/c mouse model assessed as reduction in MCP-1 protein level in skin wounds administered topically twice daily 2 days post infection and measured after 5 days post compound treatment; format: functional, organism-based; details: time 5.0 day; in short: as §3
[18] = In vivo antibacterial activity against methicillin-resistant Staphylococcus aureus USA300 infected in Balb/c mouse model assessed as reduction in bacterial infection in skin wounds administered topically twice daily 2 days post infection and measured after 5 days post compound treatment by CFU counting; set-up: scale not given: the % may be the effect or the level left; details: time 5 day
Staphylococcus aureus [19] = experiment: Upregulation of ribonuclease HIII expression in Staphylococcus aureus measured after 2 hrs by LC-MS/MS analysis; format: functional; in short: as §2
Staphylococcus aureus [20] = experiment: Downregulation of oxidoreductase protein expression in Staphylococcus aureus measured after 2 hrs by LC-MS/MS analysis; format: functional; in short: as §2
Streptococcus pyogenes [21] = experiment: Antibacterial activity against Streptococcus pyogenes MGAS 1882 assessed as inhibition of bacterial growth incubated for 18 to 20 hrs by broth microdilution method; format: functional; details: time 18-20 hrs
In short: (§5)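 Broth microdilution with a 0.5 McFarland inoculum diluted in tryptic soy broth to about 5 × 10^5 CFU/mL. Serial compound dilutions incubated aerobically at 37° C for 18–20 hours. MIC read visually as the lowest concentration with no growth.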

Staphylococcus aureus [22] = experiment: Downregulation of SarR protein expression in Staphylococcus aureus assessed as log2 of fold change in protein level measured after 2 hrs by LC-MS/MS analysis relative to control; format: functional; in short: as §1
Staphylococcus aureus [23] = experiment: Antibacterial activity against methicillin-resistant Staphylococcus aureus NRS 386 assessed as inhibition of bacterial growth incubated for 18 to 20 hrs by broth microdilution method; format: functional; details: time 18-20 hrs
In short: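 Broth microdilution per CLSI. Inoculum was set to 0.5 McFarland and diluted in CAMHB to about 5×10^5 CFU/mL. Serial dilutions of agent were incubated aerobically at 37 °C for 18–20 h. MIC was read visually as the lowest concentration with complete growth inhibition.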

Staphylococcus aureus [24] = experiment: Upregulation of peptidase M23 protein expression in Staphylococcus aureus assessed as log2 of fold change in protein level measured after 2 hrs by LC-MS/MS analysis relative to control; format: functional; in short: as §2
Staphylococcus aureus [25] = experiment: Upregulation of GpmA protein expression in Staphylococcus aureus assessed as log2 of fold change in protein level measured after 2 hrs by LC-MS/MS analysis relative to control; format: functional; in short: as §2
Streptococcus pyogenes [26] = experiment: Antibacterial activity against Streptococcus pyogenes MGAS 9882 assessed as inhibition of bacterial growth incubated for 18 to 20 hrs by broth microdilution method; format: functional; details: time 18-20 hrs; in short: as §5

With CC1CC(C)CN(S(=O)(=O)c2ccc(C(=O)Nc3nnc(-c4ccc(C(F)(F)F)cc4)o3)cc2)C1 (stereo unspecified) the log2FC (Staphylococcus aureus [1]) was -3.7, the Activity (Staphylococcus aureus [2]) was “Active” and the Activity (Staphylococcus aureus [3]) was “Active”. For the same compound, the Activity (Staphylococcus aureus [4]) was “Active”, the Activity (Staphylococcus aureus [5]) was “Active” and the Activity (Staphylococcus aureus [6]) was “Active”. For the same compound, the Activity (Staphylococcus aureus [7]) was “Active”, the Activity (Mus musculus [8]) was “Active” and the log2FC (Staphylococcus aureus [9]) was -2. The Activity [10] was “Toxic”, the Activity (Staphylococcus aureus [11]) was “Active” and the Activity (Staphylococcus aureus [12]) was “Active”. For the same compound, the Activity (Staphylococcus aureus [13]) was “Active”, the Activity (Staphylococcus aureus [14]) was “Active” and the Activity (Staphylococcus aureus [15]) was “Active”. The Activity [16] was “Toxic”, the Activity (Mus musculus [17]) was “Active” and the Activity [18] was 93.8%. For the same compound, the Activity (Staphylococcus aureus [19]) was “Active”, the Activity (Staphylococcus aureus [20]) was “Active” and the MIC (Streptococcus pyogenes [21]) was 0.06 µg/mL (≈ 0.118 µM). It also gave a log2FC (Staphylococcus aureus [22]) of -2, an MIC (Staphylococcus aureus [23]) of 0.25 µg/mL (≈ 0.492 µM) and a log2FC (Staphylococcus aureus [24]) of 2. It also gave a log2FC (Staphylococcus aureus [25]) of 2.2 and an MIC (Streptococcus pyogenes [26]) of 0.06 µg/mL (≈ 0.118 µM).
